In ChEMBL document CHEMBL1649387, “Synthesis and evaluation of quinonoid compounds against tumor cell lines” (Eur J Med Chem, 2011):
pIC50: −log10 of the molar value. Activity calls are given as the source filed them. No cut-off for these calls is given here.

How the values were obtained:
[1] = system: HCT-8; test: Cytotoxicity against human HCT8 cells after 72 hrs by MTT assay; assay type: functional, cell-based; settings: HCT-8, 72 h
[2] = system: HCT-8; test: Induction of apoptosis in human HCT8 cells assessed as apoptotic nuclei at 5 uM after 24 hrs by acridine orange/ethidium bromide staining based fluorescence microscopy in presence of 1-bromoheptane; assay type: functional
How it was run: (§1)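 Cells exposed 24 h, with or without 24 h pretreatment with 1-bromoheptane. Cell suspension mixed with acridine orange/ethidium bromide (each 100 in PBS) and spread on slide. 300 cells counted per point by fluorescence microscopy to give % apoptotic cells. Mean ± S.E.M. of three experiments.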

[3] = system: SF-295; test: Induction of apoptosis in human SF295 cells assessed as apoptotic nuclei at 5 uM after 24 hrs by acridine orange/ethidium bromide staining based fluorescence microscopy; assay type: functional; how it was run: as §1
[4] = system: HL-60; test: Induction of apoptosis in human HL60 cells assessed as apoptotic nuclei at 5 uM after 24 hrs by acridine orange/ethidium bromide staining based fluorescence microscopy in presence of 1-bromoheptane; assay type: functional; how it was run: as §1
[5] = system: SF-295; test: Cytotoxicity against human SF295 cells after 72 hrs by MTT assay; assay type: functional, cell-based; settings: SF-295, 72 h
[6] = system: HL-60; test: Induction of apoptosis in human HL60 cells assessed as apoptotic nuclei at 5 uM after 24 hrs by acridine orange/ethidium bromide staining based fluorescence microscopy; assay type: functional; how it was run: as §1
[7] = system: MDA-MB-435; test: Induction of apoptosis in human MDA-MB-435 cells assessed as apoptotic nuclei at 5 uM after 24 hrs by acridine orange/ethidium bromide staining based fluorescence microscopy; assay type: functional; how it was run: as §1
[8] = system: MDA-MB-435; test: Cytotoxicity against human MDA-MB-435 cells after 72 hrs by MTT assay; assay type: functional, cell-based; settings: MDA-MB-435, 72 h
[9] = system: SF-295; test: Induction of apoptosis in human SF295 cells assessed as apoptotic nuclei at 5 uM after 24 hrs by acridine orange/ethidium bromide staining based fluorescence microscopy in presence of 1-bromoheptane; assay type: functional; how it was run: as §1
[10] = system: PBMC; test: Cytotoxicity against human PBMC cells after 72 hrs by Alamar Blue assay; assay type: cell-based
[11] = system: MDA-MB-435; test: Induction of apoptosis in human MDA-MB-435 cells assessed as apoptotic nuclei at 5 uM after 24 hrs by acridine orange/ethidium bromide staining based fluorescence microscopy in presence of 1-bromoheptane; assay type: functional; how it was run: as §1
[12] = system: HCT-8; test: Induction of apoptosis in human HCT8 cells assessed as apoptotic nuclei at 5 uM after 24 hrs by acridine orange/ethidium bromide staining based fluorescence microscopy; assay type: functional; how it was run: as §1
[13] = system: HL-60; test: Cytotoxicity against human HL60 cells after 72 hrs by MTT assay; assay type: functional, cell-based; settings: HL-60, 72 h
[14] = system: SF-295; test: Induction of lipid peroxidation in human SF295 cells assessed as increase in TBARS formation at 5 uM after 24 hrs in presence of […]; assay type: functional, cell-based
How it was run: (§2)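 Cells treated 24 h, with or without 24 h pretreatment with 5 mM NAC. Cells lysed with Tris-HCl (15 mM, 1 h) and heated with TCA/HCl/thiobarbituric acid for 15 min at 100 °C, then centrifuged. TBARS read at 532 nm against hydrolyzed 1,1,3,3-tetramethoxypropane standard and normalized to protein.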

[15] = system: SF-295; test: DNA damage index, DNA damage in human SF295 cells to DNA damage in human HL60 cells with FPG/ENDO3 DNA repair enzymes in presence of […]; assay type: functional
How it was run: (§3)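 Cells treated 12 h, then alkaline comet slides washed in enzyme buffer (40 mM HEPES, 100 mM KCl, 0.5 mM Na2EDTA, 0.2 mg/mL BSA, pH 8.0). Slides then incubated with FPG (30 min, 37 °C) or ENDOIII (45 min, 37 °C). Enzyme-sensitive sites = total breaks minus buffer-only breaks. 100 cells scored per group. NAC pretreatment 5 mM. Mean ± S.E.M. of three experiments.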

[16] = system: HCT-8; test: Induction of lipid peroxidation in human HCT8 cells assessed as increase in TBARS formation at 5 uM after 24 hrs in presence of […]; assay type: functional, cell-based; how it was run: as §2
[17] = system: SF-295; test: DNA damage index, DNA damage in human SF295 cells to DNA damage in human HL60 cells with FPG/ENDO3 DNA repair enzymes; assay type: functional; how it was run: as §3
[18] = system: HL-60; test: DNA damage index, DNA damage in human HL60 cells to DNA damage in human HL60 cells with FPG/ENDO3 DNA repair enzymes in presence of […]; assay type: functional; how it was run: as §3
[19] = system: MDA-MB-435; test: DNA damage index, DNA damage in human MDA-MB-435 cells to DNA damage in human HL60 cells with FPG/ENDO3 DNA repair enzymes; assay type: functional; how it was run: as §3
[20] = system: HCT-8; test: Induction of lipid peroxidation in human HCT8 cells assessed as increase in TBARS formation at 5 uM after 24 hrs; assay type: functional, cell-based; how it was run: as §2
[21] = system: MDA-MB-435; test: Induction of lipid peroxidation in human MDA-MB-435 cells assessed as increase in TBARS formation at 5 uM after 24 hrs; assay type: functional, cell-based; how it was run: as §2
[22] = system: HCT-8; test: DNA damage index, DNA damage in human HCT8 cells to DNA damage in human HL60 cells with FPG/ENDO3 DNA repair enzymes in presence of […]; assay type: functional; how it was run: as §3
[23] = system: SF-295; test: Induction of lipid peroxidation in human SF295 cells assessed as increase in TBARS formation at 5 uM after 24 hrs; assay type: functional, cell-based; how it was run: as §2
[24] = system: HL-60; test: Induction of lipid peroxidation in human HL60 cells assessed as increase in TBARS formation at 5 uM after 24 hrs in presence of […]; assay type: functional, cell-based; how it was run: as §2
[25] = system: HCT-8; test: DNA damage index, DNA damage in human HCT8 cells to DNA damage in human HL60 cells with FPG/ENDO3 DNA repair enzymes; assay type: functional; how it was run: as §3
[26] = system: HL-60; test: DNA damage index, DNA damage in human HL60 cells to DNA damage in human HL60 cells with FPG/ENDO3 DNA repair enzymes; assay type: functional; how it was run: as §3
[27] = system: HL-60; test: Induction of lipid peroxidation in human HL60 cells assessed as increase in TBARS formation at 5 uM after 24 hrs; assay type: functional, cell-based; how it was run: as §2
[28] = system: MDA-MB-435; test: Induction of lipid peroxidation in human MDA-MB-435 cells assessed as increase in TBARS formation at 5 uM after 24 hrs in presence of […]; assay type: functional, cell-based; how it was run: as §2
[29] = system: MDA-MB-435; test: DNA damage index, DNA damage in human MDA-MB-435 cells to DNA damage in human HL60 cells with FPG/ENDO3 DNA repair enzymes in presence of […]; assay type: functional; how it was run: as §3
[30] = system: HCT-8; test: Induction of apoptosis in human HCT8 cells assessed as cell viability at 5 uM after 24 hrs by trypan blue exclusion assay; assay type: functional, cell-based
How it was run: (§4)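 Cells incubated 24 h, with or without 24 h pretreatment with 5 mM NAC. Viability determined by trypan blue dye exclusion.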

[31] = system: SF-295; test: Induction of apoptosis in human SF295 cells assessed as cell viability at 5 uM after 24 hrs by trypan blue exclusion assay in presence of […]; assay type: functional, cell-based; how it was run: as §4
[32] = system: HL-60; test: Genotoxicity in human HL60 cells assessed as DNA strand breaks at 5 uM after 24 hrs by comet assay in presence of […]; assay type: functional, cell-based
How it was run: (§5)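 Cells treated 24 h, with or without 24 h pretreatment with 5 mM NAC. Cells embedded in 0.75% low-melt agarose and lysed (pH 10.0, 4 °C, ≥1 h). DNA unwound 20 min in 300 mM NaOH/1 mM EDTA (pH >13), then electrophoresed 20 min at 0.86 V/cm and stained with ethidium bromide. 100 cells scored visually into classes 0–4 to give damage index.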

[33] = system: HCT-8; test: Genotoxicity in human HCT8 cells assessed as DNA strand breaks at 5 uM after 24 hrs by comet assay; assay type: functional, cell-based; how it was run: as §5
[34] = system: HCT-8; test: Induction of apoptosis in human HCT8 cells assessed as cell viability at 5 uM after 24 hrs by trypan blue exclusion assay in presence of […]; assay type: functional, cell-based; how it was run: as §4
[35] = system: SF-295; test: Induction of apoptosis in human SF295 cells assessed as cell viability at 5 uM after 24 hrs by trypan blue exclusion assay; assay type: functional, cell-based; how it was run: as §4
[36] = system: HL-60; test: Induction of apoptosis in human HL60 cells assessed as cell viability at 5 uM after 24 hrs by trypan blue exclusion assay in presence of […]; assay type: functional, cell-based; how it was run: as §4
[37] = system: HL-60; test: Induction of apoptosis in human HL60 cells assessed as cell viability at 5 uM after 24 hrs by trypan blue exclusion assay; assay type: functional, cell-based; how it was run: as §4
[38] = system: HL-60; test: Genotoxicity in human HL60 cells assessed as DNA strand breaks at 5 uM after 24 hrs by comet assay; assay type: functional, cell-based; how it was run: as §5
[39] = system: MDA-MB-435; test: Induction of apoptosis in human MDA-MB-435 cells assessed as cell viability at 5 uM after 24 hrs by trypan blue exclusion assay in presence of […]; assay type: functional, cell-based; how it was run: as §4
[40] = system: MDA-MB-435; test: Genotoxicity in human MDA-MB-435 cells assessed as DNA strand breaks at 5 uM after 24 hrs by comet assay in presence of […]; assay type: functional, cell-based; how it was run: as §5
[41] = system: HCT-8; test: Genotoxicity in human HCT8 cells assessed as DNA strand breaks at 5 uM after 24 hrs by comet assay in presence of […]; assay type: functional, cell-based; how it was run: as §5
[42] = system: SF-295; test: Genotoxicity in human SF295 cells assessed as DNA strand breaks at 5 uM after 24 hrs by comet assay; assay type: functional, cell-based; how it was run: as §5
[43] = system: MDA-MB-435; test: Induction of apoptosis in human MDA-MB-435 cells assessed as cell viability at 5 uM after 24 hrs by trypan blue exclusion assay; assay type: functional, cell-based; how it was run: as §4
[44] = system: SF-295; test: Genotoxicity in human SF295 cells assessed as DNA strand breaks at 5 uM after 24 hrs by comet assay in presence of […]; assay type: functional, cell-based; how it was run: as §5
[45] = system: MDA-MB-435; test: Genotoxicity in human MDA-MB-435 cells assessed as DNA strand breaks at 5 uM after 24 hrs by comet assay; assay type: functional, cell-based; how it was run: as §5

Structure (SMILES)	pIC50 [1]	Activity [2]	Activity [3]	Activity [4]	pIC50 [5]	Activity [6]	Activity [7]	pIC50 [8]	Activity [9]	pIC50 [10]	Activity [11]	Activity [12]	pIC50 [13]	Activity [14]	Activity [16]	Activity [20]	Activity [21]	Activity [23]	Activity [24]	Activity [27]	also measured
CC(C)CCC1=C(OC2(CCC(C)C)C(=O)C(=O)c3ccccc3C2=O)C(=O)c2ccccc2C1=O (stereo unspecified)	< 4.99	11.46%	7.94%	4.17%	< 4.99	8.13%	9.51%	< 4.99	8.01%	< 4.99	7.44%	8.71%	< 4.99	–	–	–	–	–	–	–	–
O=C1c2ccccc2C(=O)c2c1ccc1nc(-c3ccccc3O)[nH]c21	5.44	4.19%	11.73%	12.59%	5.41	8.21%	7.39%	< 4.83	9.91%	< 4.83	10.04%	6.48%	< 4.83	–	–	–	–	–	–	–	–
CC1(C)CCC2=C(O1)c1ccccc1C(=O)C2=O [LAPACHONE]	–	–	–	–	–	–	–	–	–	< 4.69	–	–	–	inactive	inactive	Active	Active	Active	inactive	Active	Ratio [15]: 8.72; Ratio [17]: 58.75; Ratio [18]: 8.33; Ratio [19]: 83.17; Ratio [22]: 11.41; Ratio [25]: 72.41; Ratio [26]: 61.36; Activity [28]: inactive; Ratio [29]: 5.16
CC1(C)OC2=C(C(=O)C(=O)c3ccccc32)[C@H](n2cc(-c3ccccc3)nn2)[C@H]1Br	5.86	–	–	–	5.81	–	–	5.91	–	–	–	–	6.00	inactive	inactive	Active	Active	Active	inactive	Active	Activity [30]: Active; Activity [31]: inactive; Activity [32]: inactive; Activity [33]: Active; Activity [34]: inactive; Activity [35]: Active; Activity [36]: inactive; Activity [37]: Active; Activity [38]: Active; Activity [39]: inactive; Activity [40]: inactive; Activity [41]: inactive; Activity [42]: Active; Activity [43]: Active; Activity [44]: inactive; Activity [28]: inactive; Activity [45]: Active
